An excerpt weighted towards active compounds, which were near 1.3% of everything screened.
ARFGAP1 inh: inhibitors of rat ARFGAP1 | inhibition, % at 16.5 µM | Q62848 | 360,000 tested, 0.26% active | Arfgap1-stimulated ARF1 GTP hydrolysis, GDP FP detection;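 active = inhibition above a per-plate limit, mean inhibition of low control wells plus 3 SD, cut at about 25% in these data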
Target sequence (Q62848 1-136 limits assumed): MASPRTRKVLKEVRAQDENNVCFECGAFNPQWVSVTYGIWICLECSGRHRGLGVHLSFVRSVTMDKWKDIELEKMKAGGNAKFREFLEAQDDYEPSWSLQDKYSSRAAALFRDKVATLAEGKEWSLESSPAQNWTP
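Material: truncated rat Arfgap1 GAP domain; Incubation: compound-enzyme preincubation 20 min, reaction 120 min, detection 60 min, 25 °C; Read-out: percent inhibition of Arfgap1-stimulated GTP hydrolysis; Technique: FP, GDP Alexa 633 tracer displaced from anti-GDP antibody, 620/688 nm; Controls: No-Arfgap1 wells (100%) versus DMSO full-reaction wells (0%); Replication: single well per compound.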
ASAP1 GAP inh: ASAP1 ArfGAP inhibition. Q9ULH1. ASAP1-stimulated ARF1 GTP hydrolysis, GDP FP detection. inhibition, % at 16.5 µM. 360,000 tested, 0.19% active
CASP6 VEID inh: blocks human caspase-6 cleavage activity; P55212; purified caspase-6, Z-VEID-R110 cleavage fluorescence; inhibition, % at 12.5 µM; 350,000 tested, 0.53% active;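 active = mean inhibition across replicates at least about 35%, with every replicate also reaching that limit, limit read from the data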
LEDGF integ inh: blocks HIV-1 LEDGF/p75-dependent DNA integration; TR-FRET IN-LEDGF/p75 DNA integration, Eu/Cy5; inhibition, % at 3.7 µM; 370,000 tested, 0.64% active;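 active = inhibition above the screen-wide mean plus 3 SD, cut at about 13% in these data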;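 note: signal is the Cy5 over europium emission ratio at 671 and 618 nm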
TDP2 inh: TDP2 (human) inhibition, absorbance primary screen | O95551 | recombinant TDP2, T5PNP hydrolysis, p-nitrophenol absorbance 415 nm | inhibition, % at 12.8 µM | 370,000 tested, 0.34% active | AID 720702;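 active = inhibition above the mean of all tested compounds plus 3 SD, set per campaign, cut at about 25% in these data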
Target sequence (O95551 whole entry, looked up): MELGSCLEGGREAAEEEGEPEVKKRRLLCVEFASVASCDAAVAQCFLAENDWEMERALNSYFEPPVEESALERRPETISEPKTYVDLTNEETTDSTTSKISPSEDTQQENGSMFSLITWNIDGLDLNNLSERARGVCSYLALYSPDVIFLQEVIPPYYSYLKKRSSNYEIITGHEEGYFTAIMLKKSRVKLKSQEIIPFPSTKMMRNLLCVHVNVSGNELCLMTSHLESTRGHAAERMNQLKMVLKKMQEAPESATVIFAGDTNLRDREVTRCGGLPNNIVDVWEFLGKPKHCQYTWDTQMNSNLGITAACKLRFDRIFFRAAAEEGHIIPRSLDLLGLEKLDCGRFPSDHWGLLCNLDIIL
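Evaluation: % inhibition relative to enzyme-containing and enzyme-free wells. Material: recombinant human TDP2. Benchmarks: enzyme-free and DMSO wells. Timing: enzyme reaction with compound for 2 h at 37 °C. Compound dosing: 12.8 µM only. Measured by: p-Nitrophenol epi absorbance. Reagent: T5PNP substrate at 5 mM, a TopII-DNA adduct mimic. Replication: single well per compound.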
TDP2 confirm: human TDP2 inhibition, confirmation; 1,100 tested, 22% active; recombinant human TDP2, absorbance read-out; inhibition, % at 12.8 µM; shares compounds with TDP2 inh
Of the large screens only hits and unclear results are named; the others gave an inactive call (follow-up assays come after a bar, where shown). Cut-off read from the data, not from the text of the source, unless noted: active = inhibition above about 25%; inactive = the rest.

COc1ccc(NC(=O)C(=O)N/N=C(\C)CC(=O)Nc2ccccn2)c(OC)c1	none
Cc1cc(N2CCN(Cc3ccccc3)CC2)n2nc(C)nc2n1	none (no result: ARFGAP1 inh, ASAP1 GAP inh, CASP6 VEID inh)
CCCNC(=O)N1C[C@H](C)[C@H](OC)CN(C)C(=O)c2cc(NS(=O)(=O)CC)ccc2OC[C@@H]1C	none (no result: ARFGAP1 inh, ASAP1 GAP inh, LEDGF integ inh, TDP2 inh)
Cc1ccc(-n2nc3c(=O)n(CCCC(=O)NCc4ccc(C)o4)nc(C)c3c2C)cc1	TDP2 inh 24.7 | TDP2 confirm inactive
Cc1[nH][nH]c(=O)c1C(c1ccc(-c2ccc(C(=O)O)cc2)o1)c1c(C)[nH][nH]c1=O	ARFGAP1 inh 28.5, TDP2 inh 59.7 | TDP2 confirm 31.8
COc1ccc(-c2cc3ccccc3oc2=O)cc1NC(=O)c1ccc(Br)o1	none (no result: CASP6 VEID inh)
Nc1nnc(SCC(=O)OCC(=O)Nc2ccccc2F)s1	none
COc1cc(Br)c(C2C(C#N)=C(N)Oc3n[nH]c(-c4cccnc4)c32)cc1OC (stereo unspecified)	TDP2 inh 43.4 | TDP2 confirm inactive
C[C@@H]1CN([C@H](C)CO)C(=O)c2cc(-c3ccccc3)cnc2O[C@@H]1CN(C)Cc1ccccc1	none (no result: ARFGAP1 inh, ASAP1 GAP inh, LEDGF integ inh, TDP2 inh)
O=c1cc(-c2ccc(Cl)cc2)[nH][nH]1	TDP2 inh 74.3 (no result: CASP6 VEID inh) | TDP2 confirm inactive
CC(=O)N(C1=C(N)C(=O)c2ccccc2C1=O)c1ccccc1	TDP2 inh 29.4 | TDP2 confirm inactive
Cn1c(=O)[nH]c(=O)c2c1nc(N1CCNCC1)n2Cc1ccccc1	TDP2 inh 25.6 | TDP2 confirm inactive
COc1ccc2c(c1)-c1nc(NC(=O)c3ccco3)sc1CC2	none (no result: CASP6 VEID inh)
O=c1[nH]c(Nc2ccccn2)cc2ccccc12	CASP6 VEID inh 90.4, TDP2 inh 49.1 | TDP2 confirm 27.4
CCN(CC)S(=O)(=O)c1cccc(C(=O)OCC(=O)Nc2ccccc2OC(F)F)c1	TDP2 inh 64.1 (no result: CASP6 VEID inh) | TDP2 confirm inactive
Cc1nc(C(=O)NCCO)cc2c1[nH]c1ccccc12	none
CCN(CC(=O)c1c(N)n(C)c(=O)n(C)c1=O)c1cccc2ccccc12	TDP2 inh 37.6 (no result: CASP6 VEID inh) | TDP2 confirm inactive
Cc1[nH][nH]c(=O)c1C(c1ccc(-c2ccc(F)cc2)o1)c1c(C)[nH][nH]c1=O	LEDGF integ inh 25.5, TDP2 inh 59.9 (no result: CASP6 VEID inh) | TDP2 confirm inactive
CN(C)C(CNC(=O)c1c(F)cccc1Cl)c1ccco1 (stereo unspecified)	none
COc1ccc(CCN(C)C(=O)C2CCCN(C3CCN(Cc4ccccc4)CC3)C2)cc1OC (stereo unspecified)	TDP2 inh 31.7 | TDP2 confirm inactive
CCCc1cc(CN2CCOCC2)c(O)c(CN2CCOCC2)c1O	none
COc1ccc(CCC(C)NC(=O)CCc2ccccc2)c(OC)c1 (stereo unspecified)	none
CCOc1ccc(-c2[nH]nc3c2C(c2ccc4c(c2)OCO4)C(C#N)=C(N)O3)cc1OC (stereo unspecified)	TDP2 inh 27.2 (no result: CASP6 VEID inh) | TDP2 confirm inactive
Cc1ccc(S(=O)(=O)/N=C2/NC(=O)/C(=C/c3ccccc3)S2)cc1	TDP2 inh 28.6 (no result: CASP6 VEID inh) | TDP2 confirm inactive
COc1ccc(CN[C@@H]2CC[C@@]34CCCN3C(=O)CCC[C@H]4C2)cc1	none (no result: ARFGAP1 inh, ASAP1 GAP inh, CASP6 VEID inh)
CCOC(=O)c1oc2ccccc2c1NC(=O)CCl	none
COc1cc(Cc2nccc3cc(OC)c(OC)cc23)c(S(=O)(=O)O)cc1OC	TDP2 inh 40.5 | TDP2 confirm inactive
CCC(C)C(=O)Nc1nc(C)c(-c2csc(Nc3cc(OC)ccc3OC)n2)s1 (stereo unspecified)	none
COc1ccc(-c2ccc(C(c3c(C)[nH][nH]c3=O)c3c(C)[nH][nH]c3=O)o2)c([N+](=O)[O-])c1	TDP2 inh 67.1 | TDP2 confirm inactive
COc1ccc(-c2cnc3c(NC(C)=O)cc(-c4cccc(C(=O)NCCN(C)C)c4)cn23)cc1OC	none
CC1(C)c2cc(O)ccc2OC1N1CCOCC1 (stereo unspecified)	TDP2 inh 25.4 | TDP2 confirm inactive
COc1ccc(OC)c(/C=C2\Oc3cc(OCC(=O)N4CC(O)C[C@H]4C(=O)O)ccc3C2=O)c1 (stereo partly specified)	none
